Calls of active or inactive are those of the source. No cut-off for these calls is given here.
Tests used:
MCF7 [1] = assay: Antiproliferative activity against human MCF7 cells after 24 hrs by MTT assay; type: functional, cell-based; conditions: MCF7, 24 h
MDA-MB-231 [2] = assay: Antiproliferative activity against human MDA-MB-231 cells after 24 hrs by MTT assay; type: functional, cell-based; conditions: MDA-MB-231, 24 h
[3] = target: T1, Bromodomain-containing protein 4 (Homo sapiens, UniProt O60885); assay: Inhibition of BRD4 in human MDA-MB-231 cells assessed as induction of AMPKalpha phosphorylation at thr172 at 3 uM measured up to 36 hrs by Western blot analysis; type: cell-based
Outline: (§1)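 MCF-7 (1.5 μM) or MDA-MB-231 (3 μM) cells treated for indicated times. Adherent and floating cells lysed in RIPA with 1 mM PMSF. Equal protein run on 10-15% SDS-PAGE, blotted to PVDF, blocked in milk or BSA, HRP/ECL detection. β-actin loading control.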

MCF7 [4] = assay: Induction of autophagy in GFP-LC3 fused human MCF7 cells assessed as increase in LC3 puncta at 1.5 uM by fluorescence microscopy; type: functional, cell-based
Outline: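 MCF-7 or MDA-MB-231 cells transfected with eGFP-LC3 plasmid, then treated with 1.5 or 3 µM respectively for 24 h. LC3 puncta viewed by fluorescence microscopy.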

MCF7 [5] = assay: Induction of autophagy in human MCF7 cells assessed as increase in LC3B puncta at 1.5 uM after 24 hrs by DAPI-staining based immunocytochemistry; type: functional, cell-based
Outline: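 MCF-7 cells treated with 1.5 µM for 24 h and blocked with 1.5% goat serum in PBS. Incubated overnight at 4°C with anti-LC3B (1:200) in PBS/1% BSA, then FITC secondary for 1 h at room temperature. Nuclei counterstained with DAPI; LC3B puncta imaged.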

MDA-MB-231 [6] = assay: Induction of autophagy in human MDA-MB-231 cells assessed as increase in LC3B puncta at 3 uM after 24 hrs by DAPI-staining based immunocytochemistry; type: functional, cell-based
Outline: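 MDA-MB-231 cells treated with 3 μM for 24 h. Blocked in PBS with 1.5% goat serum, anti-LC3B (1:200 in PBS/1% BSA) overnight at 4 °C, then FITC secondary 1 h at room temperature. DAPI counterstain; LC3B puncta scored by fluorescence microscopy.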

MCF7 [7] = assay: Induction of autophagy in human MCF7 cells assessed as increase in LC3-2 expression at 1.5 uM by Western blot analysis; type: functional, cell-based; conditions: TDE = time-dependent effect
Outline: (§2)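 MCF-7 (1.5 µM) or MDA-MB-231 (3 µM) cells treated for indicated times. Adherent and floating cells lysed in RIPA with 1 mM PMSF, 4°C for 1 h. Equal protein run on 10-15% SDS-PAGE, transferred to PVDF, blocked with milk or BSA, probed with primary then HRP secondary antibodies, ECL detection; β-actin as loading control.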

MCF7 [8] = assay: Induction of autophagy in human MCF7 cells assessed as downregulation of p62/SQSTM1 expression at 1.5 uM measured up to 36 hrs by Western blot analysis; type: functional, cell-based; outline: as §2
MDA-MB-468 = assay: Induction of autophagy in human MDA-MB-468 cells assessed as upregulation of beclin1 expression measured up to 48 hrs by Western blot analysis; type: functional, cell-based
MCF7 [9] = assay: Effect on mTOR expression in human MCF7 cells at 1.5 uM measured up to 36 hrs by Western blot analysis; type: ADME, cell-based; conditions: mcf7, 36 h; outline: as §2
MDA-MB-231 [10] = assay: Induction of autophagy in human MDA-MB-231 cells assessed as downregulation of p62/SQSTM1 expression at 3 uM in presence of ATG5 siRNA by Western blot analysis; type: functional, cell-based
[11] = target: T1, Bromodomain-containing protein 4; assay: Inhibition of BRD4 in human MDA-MB-231 cells assessed as induction of AMPKalpha phosphorylation at thr172 at 3 uM in presence of ATG5 siRNA by Western blot analysis; type: cell-based
Outline: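 Cells given 50 nM ATG5 or negative-control siRNA (Lipofectamine RNAiMAX) and used 48 h later, then exposed to 1.5 μM (MCF-7) or 3 μM (MDA-MB-231). p-AMPKα analysed by western blot with β-actin loading control.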

[12] = target: T1, Bromodomain-containing protein 4; assay: Inhibition of recombinant human BRD4 bromodomain-1 (49 to 170 residues) expressed in Escherichia coli expression system after 120 mins by TR-FRET assay
[13] = target: Bromodomain testis-specific protein (Homo sapiens, UniProt Q58F21); assay: Inhibition of recombinant human N-terminal GST-tagged BRDT bromodomain-1 (22 to 138 residues) expressed in Escherichia coli expression system after 120 mins by TR-FRET assay
Outline: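 TR-FRET bromodomain binding. Recombinant BRD domain, BET ligand and test agent in 20 μl assay buffer with 1% DMSO final. Incubated 120 min at room temperature. Blank lacks BET ligand.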

Mus musculus [14] = assay: In vivo Antiproliferative activity in BALB/c mouse xenografted with human MCF7 cells assessed as reduction in Ki-67 positive cells at 100 mg/kg, ig administered once a day for 24 days by hematoxylin-staining based immunohistochemistry analysis; type: functional, organism-based
Outline: (§3)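 Xenograft tumors from vehicle and 100 mg/kg groups were formalin-fixed and sectioned. Antigen retrieval by microwaving in EDTA buffer (pH 8.0) or citrate buffer (pH 6.0). […] Percentage of positive staining quantified.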

Mus musculus [15] = assay: In vivo Antiproliferative activity in BALB/c mouse xenografted with human MCF7 cells assessed as increase in LC3 expression at 100 mg/kg, ig administered once a day for 24 days by hematoxylin-staining based immunohistochemistry analysis; type: functional, organism-based; outline: as §3
Mus musculus [16] = assay: In vivo inhibition of c-Myc expression in BALB/c mouse xenografted with human MCF7 cells at 100 mg/kg, ig administered once a day for 24 days by Western blot analysis; type: functional, organism-based
Outline: (§4)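 Tumor tissues excised from MCF-7 or MDA-MB-231 xenograft mice were lysed and analysed by western blot for BRD4, c-Myc, LC3 and cleaved caspase-3.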

[17] = target: T1, Bromodomain-containing protein 4; assay: Inhibition of BRD4 interaction with AMPK in human MDA-MB-231 cells at 3 uM by co-immunoprecipitation assay; type: cell-based
Outline: (§5)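 Cells lysed in RIPA buffer (40 mM Tris-HCl pH 7.5, 150 mM NaCl, 0.5% NP-40, 5% glycerol, 10 mM NaF, protease inhibitors). Lysates incubated overnight at 4 °C with BRD4 or p53 antibody plus protein A/G beads, washed 3 times, resolved on 10% SDS-PAGE and blotted for AMPKα or p53.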

[18] = target: T1, Bromodomain-containing protein 4; assay: Inhibition of BRD4 interaction with p53 in human MDA-MB-231 cells at 3 uM by co-immunoprecipitation assay; type: cell-based; outline: as §5
MDA-MB-231 [19] = assay: Induction of autophagy in human MDA-MB-231 cells assessed as assessed as cytoplasmic vacuolization; type: functional, cell-based
[20] = target: T1, Bromodomain-containing protein 4; assay: Inhibition of BRD4 in human MCF7 cells assessed as reduction in ATG13 protein expression at 1.5 uM up to 36 hrs by Western blot analysis; type: cell-based; outline: as §1
[21] = target: T1, Bromodomain-containing protein 4; assay: Inhibition of BRD4 in human MDA-MB-231 cells assessed as reduction in ATG13 protein expression at 3 uM up to 36 hrs by Western blot analysis; type: cell-based; outline: as §1
Mus musculus [22] = assay: Induction of LC3 accumulation in BALB/c mouse xenografted with human MDA-MB-231 cells at 100 mg/kg, ig administered once a day for 24 days by Western blot analysis; type: functional, organism-based; outline: as §4

IC50 (MCF7 [1]): 1.62 µM
IC50 (MDA-MB-231 [2]): 3.27 µM
inhibition [3]: Active
inhibition [11]: Active
IC50 [12]: 0.47 µM
IC50 [13]: > 100 µM
inhibition [17]: Active
inhibition [18]: inactive
inhibition [20]: Active
inhibition [21]: Active
SMILES: Cc1cc(-c2nc3sc4c(c3c(=O)[nH]2)CCN(C)C4)cc(C)c1O
Activity (MCF7 [4]): Active
Activity (MCF7 [5]): Active
Activity (MDA-MB-231 [6]): Active
Activity (MCF7 [7]): Tde
Activity (MCF7 [8]): Active
Activity (MDA-MB-468): inactive
Activity (MCF7 [9]): Non-Toxic
Activity (MDA-MB-231 [10]): inactive
Activity (Mus musculus [14]): Active
Activity (Mus musculus [15]): Active
Activity (Mus musculus [16]): Active
Activity (MDA-MB-231 [19]): Active
Activity (Mus musculus [22]): Active

— ChEMBL document CHEMBL4028911, “Discovery of a Small-Molecule Bromodomain-Containing Protein 4 (BRD4) Inhibitor That Induces AMP-Activated Protein Kinase-Modulated Autophagy-Associated Cell Death in Breast Cancer” (J Med Chem, 2017)
